Assay [1] in a line: SK-BR-3 cell growth inhibitors, pilot screen, 24 h, human (AID 572;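 active = viability at or below 10% of carrier control in both of two separate runs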;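 also: compound exposure lasted between 18 and 24 h rather than exactly 24 h; 100% = carrier-treated control wells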). Particulars: SK-BR-3 viability, CellTiter-Glo luminescence, at 10 µM, stronger effect = lower value.
Assay [2] in a line: HUVEC growth inhibition – cell-based, human, primary screen (AID 575;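 active = viability at or below 30% in both replicate assays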;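 also: 100% = median of untreated cell wells with 0.1% DMSO on each plate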). The conditions noted are these: HUVEC proliferation, CellTiter-Glo luminescence, 72 h; at 10 µM; stronger effect = lower value. The procedure, abridged:
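Test system: primary human umbilical vein endothelial cells. Quantity: 1250 cells/well. Compound: single 10 µM dose, 0.1% DMSO, from 5x medium stock. Timing: 72 h treatment at 37 °C. Detection: ATP-based CellTiter-Glo luminescent read. Benchmarks: vehicle and MePR control wells. Format: 384-well plates coated with collagen.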

Assay [3] is described as follows: growth inhibitors of H69AR lung tumor, primary screen, human, duplicate replicates (AID 580).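 Also: 100% = mean luminescence of untreated wells and 0% = no signal.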 Particulars: H69AR lung tumor cells viability, ATP luminescence, 72 h; at 10 µM; stronger effect = lower value.
Assay [4] is described as follows: reversal of MRP1-mediated doxorubicin resistance, pilot screen, H69AR cells, doxorubicin co-treatment (AID 601;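 active = viability loss from added drug above about 55%, and viability with drug at most 40%, in both replicates, limit read from the data, passing the limit was not always enough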). The conditions noted are these: CellTiter-Glo, 72 h, at 10 µM; for differential viability (reversal): stronger effect = higher value.
A short description of assay [5]: 384-well plate pilot, post-Golgi transport modulator project, inhibition of yeast transport mutant growth (AID 636; in the data active = inhibition above about 31%). The conditions noted are these: absorbance 615 nm, about 18 h, stronger effect = higher value.
Assay [6] is described as follows: growth suppression of yeast trafficking mutant, preliminary HTS, modulators of trafficking downstream of Golgi apparatus project, 1536-format plate, OD 615 nm (AID 637; in the data active = inhibition above about 30%). Particulars: yeast transport mutant growth, absorbance 615 nm, 18 h; stronger effect = higher value.
Where [7] appears, read: H69AR cells + 2 uM doxorubicin, measured here: viability with 2 uM doxorubicin, stronger effect = lower value.
The mark [8] stands for this setting: H69AR cells, compound alone cytotoxicity.

SMILES strings stand for the structures. The source made the active and inactive calls.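 The calls were made as follows, unless noted: active = viability at or under a set limit in both replicates, limit being median viability minus 3 SD (cut at about 48% in these data, passing the limit was not always enough); inconclusive = at or under the limit in just one replicate; inactive = at or above the limit in both replicates.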

In the case of `COc1cc(NS(=O)(=O)c2ccc(N)cc2)ncn1`, the viability in assay [1] is 107% (inactive); in assay [2], 75% (inactive); in assay [3] it was 92% (inactive); in assay [4] (setting [7]) it was 65%; in assay [4] (setting [8]), 92%. Besides, in assay [4] (H69AR cells + 2 uM doxorubicin), the differential viability (reversal) is 27% (inactive). Besides, the inhibition was -1.56% (inactive) in assay [5] and 2.5% (inactive) in assay [6].
For `CCCN(CCC)S(=O)(=O)c1ccc(C(=O)O)cc1`, the viability is 99% (inactive) in assay [1]; 96.2% (inactive) in assay [2]; 97.2% (inactive) in assay [3]; 87.1% in assay [4] (setting [7]); 97.2% in assay [4] (setting [8]). Also, the differential viability (reversal) in assay [4] (H69AR cells + 2 uM doxorubicin) was 10.1% (inactive). The inhibition was -0.52% (inactive) in assay [5] and -1.5% (inactive) in assay [6].
As for `O=C1c2ccccc2C(=O)N1CCN1CCCCC1`, the viability was 98% (inactive) in assay [1]; 129% (inactive) in assay [2]; 103% (inactive) in assay [3]; 99.4% in assay [4] (setting [7]); 103% in assay [4] (setting [8]). Moreover, the differential viability (reversal) in assay [4] (H69AR cells + 2 uM doxorubicin) is 4.01% (inactive). In addition, the inhibition in assay [5] is 3.38% (inactive); in assay [6], -1.64% (inactive).
As for `O=C1CCC(C(=O)N(Cc2ccco2)C2(C(=O)NC3CCCC3)CCCCC2)N1` (configuration not stated), the viability in assay [1] is 94% (inactive); in assay [2], 106% (inactive); in assay [3], 87.7% (inactive); in assay [4] (setting [7]), 96.1%; in assay [4] (setting [8]) it was 87.7%. For the same compound, in assay [4] (H69AR cells + 2 uM doxorubicin), the differential viability (reversal) is -8.42% (inactive). Further, the inhibition in assay [5] was -7.81% (inactive); in assay [6], -1.09% (inactive).
Turning to `CC(N)C12CC3CC(C1)CC(C(C)N)(C3)C2` (configuration not stated), the viability in assay [1] was 87% (inactive); in assay [2], 110% (inactive); in assay [3], 101% (inactive); in assay [4] (setting [7]), 89.4%; in assay [4] (setting [8]), 101%. In addition, the differential viability (reversal) in assay [4] (H69AR cells + 2 uM doxorubicin) is 11.4% (inactive). The inhibition in assay [5] is -3.6% (inactive); in assay [6] it was -4.18% (inactive).
On to `Cc1cc(C)c2nc(C(F)(F)F)nc(NCCCN3CCCC3=O)c2c1`, for which the viability was 113% (inactive) in assay [1]; 51.4% (inactive) in assay [2]; 83.7% (inactive) in assay [3]; 92.7% in assay [4] (setting [7]); 83.7% in assay [4] (setting [8]). Besides, the differential viability (reversal) in assay [4] (H69AR cells + 2 uM doxorubicin) was -9.04% (inactive). Besides, the inhibition was -4.38% (inactive) in assay [5] and 0.65% (inactive) in assay [6].
As for `Cn1c(=O)[nH]c(=O)c2c1ncn2CCN1CCOCC1`, the viability in assay [1] is 96% (inactive); in assay [2], 102% (inactive); in assay [3], 99.1% (inactive); in assay [4] (setting [7]), 93.8%; in assay [4] (setting [8]), 99.1%. Further, in assay [4] (H69AR cells + 2 uM doxorubicin), the differential viability (reversal) was 5.28% (inactive). Also, the inhibition was -2.6% (inactive) in assay [5] and -1.48% (inactive) in assay [6].
As for `CCN(CC)S(=O)(=O)c1ccc(NC(=O)c2cccc3c2C(=O)N(CCOC)C3)cc1`, the viability was 119% (inactive) in assay [1]; 109% (inactive) in assay [2]; 94.4% (inactive) in assay [3]; 85.2% in assay [4] (setting [7]); 94.4% in assay [4] (setting [8]). The differential viability (reversal) in assay [4] (H69AR cells + 2 uM doxorubicin) is 9.21% (inactive). Besides, the inhibition is -9.73% (inactive) in assay [5] and -5.45% (inactive) in assay [6].
With `COC(=O)c1cccc(S(=O)(=O)N2CCC(C)CC2)c1`, the viability in assay [1] was 100% (inactive); in assay [2], 105% (inactive); in assay [3] it was 93.8% (inactive); in assay [4] (setting [7]), 98.1%; in assay [4] (setting [8]), 93.8%. In addition, the differential viability (reversal) in assay [4] (H69AR cells + 2 uM doxorubicin) was -4.31% (inactive). The inhibition in assay [5] is 0.52% (inactive); in assay [6] it was -3.44% (inactive).
For the compound `O=C(NCC(=O)N(c1cccnc1)C(C(=O)NC1CCCCC1)c1cccnc1)c1ccco1` (configuration not stated), the viability in assay [1] was 111% (inactive); in assay [2], 113% (inactive); in assay [3], 109% (inactive); in assay [4] (setting [7]), 99.9%; in assay [4] (setting [8]), 109%. Besides, the differential viability (reversal) in assay [4] (H69AR cells + 2 uM doxorubicin) was 9.06% (inactive). Besides, the inhibition in assay [5] is -3.07% (inactive); in assay [6], 4.91% (inactive).
Turning to `Nc1nc(N)c2nc(-c3ccccc3)c(N)nc2n1`, the viability in assay [1] was 128% (inactive); in assay [2] it was 90.5% (inactive); in assay [3] it was 73.3% (inactive); in assay [4] (setting [7]), 78%; in assay [4] (setting [8]), 73.3%. In addition, in assay [4] (H69AR cells + 2 uM doxorubicin), the differential viability (reversal) is -4.71% (inactive). The inhibition in assay [5] is -2.08% (inactive); in assay [6] it was 1.5% (inactive).
Take `CC(C)(C)NC(=O)C(Cc1ccccc1)NS(=O)(=O)c1cccc2nsnc12` (configuration not stated): the viability in assay [1] was 87% (inactive); in assay [2], 105% (inactive); in assay [3], 87.8% (inactive); in assay [4] (setting [7]) it was 95.3%; in assay [4] (setting [8]) it was 87.8%. In addition, in assay [4] (H69AR cells + 2 uM doxorubicin), the differential viability (reversal) was -7.5% (inactive). Also, the inhibition in assay [5] was -9.86% (inactive); in assay [6] it was -1.09% (inactive).
`CCN(CC(=O)Nc1ccc2c(c1)CCC2)Cc1nc2ccccc2c(=O)[nH]1`: the viability in assay [1] is 77% (inactive); in assay [2], 81.8% (inactive); in assay [3], 71.5% (inactive); in assay [4] (setting [7]) it was 85.2%; in assay [4] (setting [8]), 71.5%. Further, the differential viability (reversal) in assay [4] (H69AR cells + 2 uM doxorubicin) was -13.7% (inactive). The values for the inhibition in assay [5] and in assay [6] were -2.6% (inactive) and 4.73% (inactive), respectively.
For the compound `O=C(CSc1nc(-c2ccco2)cc(C(F)(F)F)n1)N1CCCc2ccccc21`, the viability in assay [1] is 109% (inactive); in assay [2], 72.5% (inactive); in assay [3], 84% (inactive); in assay [4] (setting [7]) it was 81.9%; in assay [4] (setting [8]), 84%. Besides, the differential viability (reversal) in assay [4] (H69AR cells + 2 uM doxorubicin) is 2.16% (inactive). For the same compound, the inhibition in assay [5] is -1.05% (inactive); in assay [6], -0.16% (inactive).
With `Cc1ccc(NC2=NCC(=O)N2c2ccc3c(c2)OCCO3)c(C)c1`, the viability in assay [1] was 84% (inactive); in assay [2], 95.7% (inactive); in assay [3], 99.4% (inactive); in assay [4] (setting [7]), 98.7%; in assay [4] (setting [8]) it was 99.4%. Moreover, in assay [4] (H69AR cells + 2 uM doxorubicin), the differential viability (reversal) was 0.67% (inactive). The inhibition in assay [5] was -6.16% (inactive); in assay [6] it was -2.9% (inactive).
As for `O=C(NC1CCCCCCC1)C1CCN(c2nc3ccccc3o2)CC1`, the viability in assay [1] was 106% (inactive); in assay [2] it was 85.7% (inactive); in assay [3] it was 92.2% (inactive); in assay [4] (setting [7]), 94.7%; in assay [4] (setting [8]), 92.2%. The differential viability (reversal) in assay [4] (H69AR cells + 2 uM doxorubicin) was -2.57% (inactive). The figures for the inhibition in assay [5] and in assay [6] were 7.2% (inactive) and 1.09% (inactive), respectively.
For `Cc1cc(C(=O)Nc2cccnc2)no1`, the viability in assay [1] is 99% (inactive); in assay [2] it was 101% (inactive); in assay [3], 98.3% (inactive); in assay [4] (setting [7]), 98%; in assay [4] (setting [8]), 98.3%. In addition, the differential viability (reversal) in assay [4] (H69AR cells + 2 uM doxorubicin) is 0.295% (inactive). The results for the inhibition in assay [5] and in assay [6] were 3.78% (inactive) and -2.18% (inactive), respectively.
Consider `Cc1cc(C)n(-c2nc3c(c(=O)[nH]c(=O)n3C)n2Cc2ccc(F)cc2)n1`, for which the viability was 93% (inactive) in assay [1]; 113% (inactive) in assay [2]; 96.5% (inactive) in assay [3]; 87.8% in assay [4] (setting [7]); 96.5% in assay [4] (setting [8]). For the same compound, the differential viability (reversal) in assay [4] (H69AR cells + 2 uM doxorubicin) was 8.69% (inactive). The inhibition in assay [5] was -4.19% (inactive); in assay [6], -1.45% (inactive).
On to `CCc1cn([C@H]2C[C@H](O)[C@@H](CO)O2)c(=O)[nH]c1=O`, for which the viability in assay [1] is 120% (inactive); in assay [2], 93.2% (inactive); in assay [3], 85.9% (inactive); in assay [4] (setting [7]) it was 76.6%; in assay [4] (setting [8]), 85.9%. Moreover, the differential viability (reversal) in assay [4] (H69AR cells + 2 uM doxorubicin) is 9.33% (inactive). Further, the inhibition in assay [5] is -0.26% (inactive); in assay [6], 7.5% (inactive).

The values are drawn from PubChem BioAssay.
